Calls of active or inactive are those of the source. The rule behind the calls is not given here.
How the values were obtained:
[1] = target: T1, Peptidyl-prolyl cis-trans isomerase A (Homo sapiens, UniProt P62937); experiment: Inhibition of recombinant GST-tagged Cyclophilin A (unknown origin) interaction with HCV GST-tagged NS5A at 2 to 4 uM by GST pulldown assay
Target sequence in this assay (P62937 whole entry, looked up): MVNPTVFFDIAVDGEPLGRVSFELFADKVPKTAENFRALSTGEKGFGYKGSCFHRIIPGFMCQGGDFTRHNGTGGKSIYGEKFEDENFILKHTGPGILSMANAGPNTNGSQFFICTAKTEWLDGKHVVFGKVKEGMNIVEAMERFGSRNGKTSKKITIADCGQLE

Hepatitis C virus [2] = experiment: Antiviral activity against HCV infected in human Huh7.5 cells assessed as inhibition of IL-8 level by ELISA in presence of telaprevir; type: functional, organism-based; settings: Hepacivirus hominis; Huh-7
Mus musculus [3] = species on record: Mus musculus; experiment: Activation of calcium-dependent calcineurin phosphatase activity in ionomycin-stimulated BALB/c mouse splenocytes assessed as dephosphorylation of NFAT1 at 1 to 10 uM preincubated for 20 hrs followed by ionomycin stimulation measured after 4 hrs by Western blot analysis
Outline: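 Mouse splenocytes, 2 × 10^6/well, exposed to compound for 20 h at 37 °C, then ionomycin 1 μg/mL for 4 h. Lysed on ice for 10 min and spun at 19 000g. NFAT phosphorylation status in the supernatant read by Western blot with anti-NFATc1 antibody.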

Hepatitis C virus [4] = experiment: Antiviral activity against HCV genotype 1b Con1 infected in human Huh7.5 cells assessed as stimulation of STAT2 expression at 2 uM incubated up to 96 hrs by Western blot analysis; type: functional, organism-based; settings: Hepacivirus hominis, isolate Con1, Huh-7, TDE = time-dependent effect
[5] = target: Peptidyl-prolyl cis-trans isomerase B (Homo sapiens, UniProt P23284)
Hepatitis C virus [6] = experiment: Antiviral activity against HCV genotype 1b Con1 infected in human Huh7.5 cells assessed as inhibition of NS5B expression in membrane fractions at 2 uM by Western blot analysis; type: functional, organism-based; settings: Hepacivirus hominis, isolate Con1, Huh-7
Outline: (§1)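 Con1b replicon cells treated with 2 μM. Total lysates, and a membrane fraction prepared by hypotonic buffer, dounce homogenization, 220g spin and then 68 000g for 1 h at 4 °C, analyzed by Western blot for NS5A and NS5B.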

Hepatitis C virus [7] = experiment: Antiviral activity against recombinant HCV genotype 2a JFH1 infected in human […] for 5 hrs measured on day 3 post infection by luciferase reporter gene assay; type: functional, organism-based, Hepacivirus hominis; settings: JFH-1, Huh-7
Outline: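 Huh7.5 cells infected with JFH1-Luc virus (MOI 0.004) for 5 h at 37 °C with 3-fold serial dilutions of compound. Renilla luciferase read from lysates on day 3 postinfection to derive EC50.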

Hepatitis C virus [8] = experiment: Antiviral activity against HCV infected in human Huh7.5 cells assessed as inhibition of HCV-specific RNA by qRT-PCR method in presence of telaprevir; type: functional, organism-based; settings: Hepacivirus hominis; Huh-7
Mus musculus [9] = experiment: Hepatotoxicity in BALB/c mouse assessed as changes in serum aspartate transaminase level at 50 mg/kg, iv for 2 weeks by GOT kit assay; type: toxicity, organism-based; settings: in vivo, 336 h
Hepatitis C virus [10] = experiment: Antiviral activity against HCV genotype 1b Con1 infected in human Huh7.5 cells assessed as upregulation of IFN-alpha expression incubated up to 96 hrs by ELISA; type: functional, organism-based; settings: Hepacivirus hominis; isolate Con1; Huh-7
Outline: (§2)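 Con1b replicon cells, 2 × 10^6/well, treated with 2 μM for up to 4 days at 37 °C. Pooled culture media assayed for IL-8 and IFN-α by ELISA.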

Mus musculus [11] = experiment: Hepatotoxicity in BALB/c mouse assessed as changes in serum alanine transaminase level at 50 mg/kg, iv for 2 weeks by GPT kit assay; type: toxicity, organism-based; settings: in vivo, 336 h
[12] = target: T1, Peptidyl-prolyl cis-trans isomerase A; experiment: Inhibition of Cyclophilin A peptidyl-prolyl cis-trans isomerase activity (unknown origin) using Succ-Ala-Leu-Pro-Phe-p-nitroaniline as substrate by enzyme kinetic analysis
Target sequence in this assay (P62937 whole entry): as the sequence (P62937 whole entry, looked up) above

Hepatitis C virus [13] = experiment: Antiviral activity against HCV genotype 2a JFH1 infected in human Huh7.5 cells expressing GFP-fused NS5A measured 72 hrs post infection by hoechst 33342 staining based confocal microscopy; type: functional, organism-based, Hepacivirus hominis; settings: JFH-1, Huh-7, 72 h
Mus musculus [14] = experiment: Toxicity in BALB/c mouse assessed as changes in body weight at 50 mg/kg, iv for 2 weeks; type: organism-based; settings: in vivo, 336 h
Hepatitis C virus [15] = experiment: Antiviral activity against HCV genotype 1b Con1 infected in human Huh7.5 cells assessed as stimulation of STAT2 mRNA expression at 2 uM incubated up to 96 hrs by qRT-PCR method; type: functional, organism-based; settings: Hepacivirus hominis, isolate Con1, Huh-7, TDE = time-dependent effect
Outline: (§3)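 mRNA measured by SYBR Green qRT-PCR using the 2^−ΔΔCT method, normalized to GAPDH and expressed as fold change vs controls.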

[16] = Cytotoxicity against HCV infected human Huh7.5 cells assessed as cell death by MTT assay in presence of telaprevir; type: cell-based; settings: huh-7
Hepatitis C virus [17] = experiment: Antiviral activity against HCV genotype 1b Con1 infected in human Huh7.5 cells assessed as stimulation of STAT1 mRNA expression at 2 uM incubated up to 96 hrs by qRT-PCR method; type: functional, organism-based; settings: Hepacivirus hominis, isolate Con1, Huh-7, TDE = time-dependent effect; outline: as §3
Hepatitis C virus [18] = experiment: Antiviral activity against HCV genotype 1b Con1 infected in human Huh7.5 cells assessed as stimulation of ISG15 expression at 2 uM incubated up to 96 hrs by Western blot analysis; type: functional, organism-based; settings: Hepacivirus hominis, isolate Con1, Huh-7, TDE = time-dependent effect
Hepatitis C virus [19] = experiment: Antiviral activity against HCV genotype 1b Con1 infected in human Huh7.5 cells expressing GFP-fused NS5A measured 72 hrs post infection by hoechst 33342 staining based confocal microscopy; type: functional, organism-based, Hepacivirus hominis; settings: isolate Con1, Huh-7, 72 h
Outline: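 Huh7 replicon cells expressing NS5A-GFP seeded at 2 × 10^3/well and left overnight, then given serially diluted compound. At 72 h, fixed in 2% PFA and nuclei stained with Hoechst 33342 (10 μg/mL). Automated confocal imaging: GFP-positive cells give activity, nuclei counts give cytotoxicity. EC50/CC50 from nonlinear regression.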

Hepatitis C virus [20] = experiment: Antiviral activity against HCV genotype 1b Con1 infected in human Huh7.5 cells assessed as reduction of IL-8 level at 2 uM incubated up to 96 hrs by ELISA; type: functional, organism-based; settings: Hepacivirus hominis, isolate Con1, Huh-7, TDE = time-dependent effect; outline: as §2
Hepatitis C virus [21] = experiment: Antiviral activity against HCV genotype 1b Con1 infected in human Huh7.5 cells assessed as inhibition of NS5A expression in membrane fractions at 2 uM by Western blot analysis; type: functional, organism-based; settings: Hepacivirus hominis, isolate Con1, Huh-7; outline: as §1
Hepatitis C virus [22] = experiment: Antiviral activity against HCV genotype 1b Con1 infected in human Huh7.5 cells assessed as inhibition of NS5B expression in total cell lysate at 2 uM by Western blot analysis; type: functional, organism-based; settings: Hepacivirus hominis, isolate Con1, Huh-7; outline: as §1
Hepatitis C virus [23] = experiment: Antiviral activity against HCV infected in human Huh7.5 cells assessed as inhibition of IL-8 level by ELISA in presence of ribavirin; type: functional, organism-based; settings: Hepacivirus hominis; Huh-7
Hepatitis C virus [24] = experiment: Antiviral activity against HCV genotype 1b Con1 infected in human Huh7 cells xenografted in immunodeficient NOD/SCID mouse assessed as inhibition of NS5A expression in liver at 50 mg/kg, ip up to 14 days by DAPI staining based confocal microscopy; type: functional, organism-based; settings: Hepacivirus hominis, isolate Con1, Huh-7
Outline: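 Replicon-engrafted NOD/SCID mice, 50 mg/kg ip for 14 days from week 6, n=5. Paraffin liver sections incubated overnight at 4 °C with anti-human hepatocyte (Hep par 1) and anti-NS5A antibodies (1:50). Alexa 488/546 secondaries 1:100 for 2 h, DAPI 5 min, then confocal imaging.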

[25] = Cytotoxicity against HCV infected human Huh7.5 cells assessed as cell death by MTT assay in presence of IFN-alpha; type: cell-based; settings: huh-7

Peptidyl-prolyl cis-trans isomerase B, sequence (P23284 whole entry): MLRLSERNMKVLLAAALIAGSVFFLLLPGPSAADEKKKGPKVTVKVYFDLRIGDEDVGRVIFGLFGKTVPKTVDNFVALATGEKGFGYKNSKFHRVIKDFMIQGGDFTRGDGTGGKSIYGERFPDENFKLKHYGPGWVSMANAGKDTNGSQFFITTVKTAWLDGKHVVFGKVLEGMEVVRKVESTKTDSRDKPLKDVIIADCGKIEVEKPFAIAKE

Structure (SMILES): COc1cc(C(C(=O)NC2CCCCC2)N(C(=O)Cc2c[nH]c3ccccc23)c2ccc(C(C)C)cc2)cc(OC)c1OC (stereo not given)
- inhibition [1]: Active
- inhibition (Hepatitis C virus [2]): Active
- Activity (Mus musculus [3]): Active
- Activity (Hepatitis C virus [4]): tde
- Kd [5]: 2100 nM
- inhibition (Hepatitis C virus [6]): Active
- EC50 (Hepatitis C virus [7]): 5200 nM
- inhibition (Hepatitis C virus [8]): Active
- Activity (Mus musculus [9]): Non-toxic
- Activity (Hepatitis C virus [10]): Active
- Activity (Mus musculus [11]): Non-toxic
- IC50 [12]: 5.5 nM
- EC50 (Hepatitis C virus [13]): 1120 nM
- Activity (Mus musculus [14]): Non-toxic
- Activity (Hepatitis C virus [15]): tde
- Activity [16]: Non-toxic
- Activity (Hepatitis C virus [17]): tde
- Activity (Hepatitis C virus [18]): tde
- EC50 (Hepatitis C virus [19]): 730 nM
- Activity (Hepatitis C virus [20]): tde
- inhibition (Hepatitis C virus [21]): Active
- inhibition (Hepatitis C virus [22]): Active
- inhibition (Hepatitis C virus [23]): Active
- inhibition (Hepatitis C virus [24]): Active
- Activity [25]: Non-toxic
